Assay outcomes from PubChem BioAssay.
UCH37 inh: inhibitors of human deubiquitinating enzyme UCH37; inhibition, % (concentration not given with the values); purified proteasome/UCH37, Ub-AMC cleavage fluorescence; Q9Y5K5; actives 0.33% (n = 330,000); AID 588478;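 active = mean inhibition over replicate wells above about 20%, limit read from the data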;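 note: 0% = compound-free wells with enzyme and 100% = wells lacking proteasome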
Target sequence (Q9Y5K5 whole entry, looked up): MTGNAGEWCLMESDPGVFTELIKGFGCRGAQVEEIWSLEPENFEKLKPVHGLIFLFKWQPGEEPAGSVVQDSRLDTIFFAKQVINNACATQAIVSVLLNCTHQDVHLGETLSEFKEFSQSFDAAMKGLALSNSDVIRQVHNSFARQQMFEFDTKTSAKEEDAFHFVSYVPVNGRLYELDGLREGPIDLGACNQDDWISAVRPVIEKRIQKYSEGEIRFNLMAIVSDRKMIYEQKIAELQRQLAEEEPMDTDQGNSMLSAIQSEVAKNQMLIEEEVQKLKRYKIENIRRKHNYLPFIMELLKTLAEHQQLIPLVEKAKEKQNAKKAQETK
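Assay system: Proteasome-bound UCH37. Buffer or medium: pH 7.4 Tris-HCl (50 mM) with ovalbumin, ATP-MgCl2, DTT. Incubation: 30 min preincubation with enzyme, 25 min cleavage at room temperature. Measured by: fluorescence, ex 355 nm, em 460 nm. Read-out basis: percent inhibition. Control set: wells without proteasome as full block, compound-free enzyme plus substrate as uninhibited.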
PG9 Ab binder: PG9 antibody binding by small molecule; inhibition, % at 6.7 µM; actives 0.43% (n = 360,000); TR-FRET gp120-PG9 antibody binding; in the data active = inhibition above about 8.5%
Rev-erbA mod: Rev-erb alpha (human) modulation. P20393. activity, % at 10 µM. Rev-erbα–FITC-DNA binding, fluorescence polarization, 90 min. actives 0.79% (n = 370,000);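 active = activity above about 14%, limit read from the data; passing the limit was not always enough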;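 note: 0% = DMSO wells with 35 nM protein and 100% = DMSO wells with 750 nM protein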
Yeast superoxide: caloric restriction mimetics inhibiting age-related superoxide in yeast; S. cerevisiae aged cells, superoxide DHE fluorescence; hits give low values; superoxide response (% of plate mean), % at 10 µM; actives 0.18% (n = 330,000); AID 2690;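 active = superoxide response under a set limit, about three screen SD below normal, cut at about 65% in these data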;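 note: yeast aged for seven days with compound at 30 °C before DHE staining; 100% = average MFI of all compound-treated wells on the plate with controls excluded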
MIN6 prolif: induces beta-cell replication in MIN6 cells. MIN6 cells proliferation, ATPlite luminescence, 48 h; cells starved in 0.2% serum; 100% = growth in 10% serum. proliferation, % at 10 µM. actives 0.29% (n = 330,000);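 active = compounds whose signal lies at least 3.5 SD above the mean of all wells on their plate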;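 note: 0% = DMSO-treated cells in low-serum medium and 100% = 10% serum control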
Rce1 inh: blocks yeast Ras-converting enzyme | Q03530 | actives 0.27% (n = 290,000) | calls only | yeast membranes, quenched prenylated peptide cleavage fluorescence | AID 2563;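 active = fall in fluorescence gain of 50% or more versus controls, with final raw signal at or below 3038400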;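 note: plate controls were neutral control wells for no effect and wells lacking membranes for full effect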
Target sequence (Q03530 whole entry, looked up): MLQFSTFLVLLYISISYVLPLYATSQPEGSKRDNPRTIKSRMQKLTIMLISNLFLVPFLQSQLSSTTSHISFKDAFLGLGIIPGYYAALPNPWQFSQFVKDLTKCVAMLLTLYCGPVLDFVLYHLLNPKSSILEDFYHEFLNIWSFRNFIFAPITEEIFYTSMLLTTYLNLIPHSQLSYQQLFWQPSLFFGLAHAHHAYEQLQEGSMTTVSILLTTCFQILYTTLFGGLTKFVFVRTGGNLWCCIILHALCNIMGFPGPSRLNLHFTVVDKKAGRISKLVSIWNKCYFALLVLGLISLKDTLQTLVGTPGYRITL
NR1D1 mod conf: Rev-erb alpha (human) modulation, hit confirmation; activation, % at 25 µM; Rev-erb alpha FITC-DNA binding, fluorescence polarization, 90 min; actives 61% (n = 3,000); shares compounds with Rev-erbA mod;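 active = activation at or above a set limit, or at least 3 SD above the negative control mean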;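 note: 0% = 35 nM protein with DMSO and 100% = 750 nM protein high control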
RORg counter: RORgamma DNA-binding activity, dose-response counter-screen; IC50, µM; purified RORgamma protein-FITC-DNA binding, fluorescence polarization; actives 8% (n = 910); shares compounds with Rev-erbA mod;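 active = Compounds whose fitted half-maximal concentration for disrupting protein-DNA binding is below 10 micromolar; the record names Rev-erb in its text, so the target is in doubt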
* marks the source's active call; other numbers are inactive results; i = inactive; · = no result shown. Sampled rows, rich in hits. Any-hit rate of the full collection: about 1.9%.

SMILES	UCH37 inh	PG9 Ab binder	Rev-erbA mod	Yeast superoxide	MIN6 prolif	Rce1 inh	NR1D1 mod conf	others
Cc1cc2c(=O)oc(-c3ccc(Br)cc3)nc2s1	-3	0	31*	122	-2	i	7
CC(=NNS(=O)(=O)c1ccc(C)cc1C)c1c[nH]c2ccccc12	3	·	·	·	·	·	·
COc1ccc(-c2ccc3sc4ccccc4c(=O)c3c2)cn1	4	0	58*	88	-4	i	61*	RORg counter=>40
Cc1cc(C(=O)NN=Cc2ccc(N(C)C)o2)cs1	11	·	·	·	·	·	·
CC(C)(C)c1cc(N2CCOCC2)n2ncc(-c3ccc(Cl)cc3)c2n1	-251	0	16	106	-6	i	·
COc1cc(C=NNC(=O)c2cnccn2)ccc1O	15	·	·	·	·	·	·
O=C(Nc1c(Cl)cccc1Cl)c1ccc(-c2ccccc2)cc1	1	-5	-1	97	0	i	·
CSC1=C(C#N)C(c2ccccc2C)C(C#N)=C(N)N1 (stereo not given)	-1	-3	27*	98	5	i	14
CCCCN1C(=O)/C(=C2/Sc3ccccc3N2C)S/C1=N\c1ncn[nH]1	·	-2	72*	131	-5	i	1
Cc1cc(NC(=O)c2ccc(Cl)cc2)ccc1NC(=O)c1ccccc1Cl	-14	1	-7	110	-2	i	·
CCCOc1ccc(C=NNC(=O)c2nnn(-c3nonc3N)c2-c2cccs2)cc1OC	-140	·	·	·	·	·	·
O=C(c1ccc(OC2CCN(Cc3ccccc3O)CC2)cc1)N1CCCCC1	4	-2	36*	111	-1	i	2
CCc1ccc2c(c1)NC(=O)C2(C)Cc1ccccc1OC (stereo not given)	·	0	-2	·	·	·	·
O=C(Nc1cccc(Br)c1)c1cc(S(=O)(=O)N2CCOCC2)cs1	6	-1	30*	99	-3	i	5
CCOc1ccc(NC(=O)CNC(=O)c2nn(-c3ccc(OC)cc3)c(=O)c3ccccc23)cc1	-423	4	32*	114	0	i	11
COC(=O)COc1ccc(C=NNC(=O)CN(c2ccccc2OC)S(=O)(=O)c2ccccc2)cc1	3	·	·	·	·	·	·
Cc1ccc(-c2csc3nc[nH]c(=S)c23)cc1C	5	-1	24*	92	-4	i	32*	RORg counter=>40
COc1cc2c(cc1OC)C1=C(C#N)CCC(=NS(=O)(=O)c3ccccc3)N1CC2	9	·	·	·	·	·	·
CCCc1nc(SCC(=O)NC2CC2)c2c(C)c(C)sc2n1	2	-1	22*	93	-4	i	8
Cc1ccc(-c2nc3ccccc3s2)cc1NC(=O)c1cc(-n2cnnc2)ccc1Cl	-29	4	33*	119	-2	i	32*	RORg counter=>40
COc1ccc(C(=O)Nc2nc(-c3ccccc3)c(C(C)=O)s2)c(OC)c1	0	2	25*	89	-2	i	15
CCC(CC)COC(=O)C1=C(C)NC(=O)NC1c1cc(OC)ccc1OC (stereo not given)	-51	-1	7	113	-2	i	·
COc1ccc(NC(=S)N(CCc2ccc(OC)c(OC)c2)Cc2ccccn2)cc1	5	-1	1	104	0	i	·
O=S(=O)(c1ccccc1)c1nnn2c1nc(NC1CCN(Cc3ccccc3)CC1)c1ccccc12	-121	-2	47*	107	-8	i	16
COc1ccc(NC(=O)c2oc3ccccc3c2NC(=O)COc2ccccc2OC)c(OC)c1	-257	-2	42*	78	-1	i	31*
SMILES	UCH37 inh	PG9 Ab binder	Rev-erbA mod	Yeast superoxide	MIN6 prolif	Rce1 inh	NR1D1 mod conf	others
N#Cc1c(SCC(N)=O)nc(-c2ccccc2)c2c1CCCC2	-42	4	6	98	1	i	·
COc1ccc(OC)c(C=NNC(=O)c2cnccn2)c1	10	·	·	·	·	·	·
CCCCn1c(NC(=O)c2ccccc2)nc2ccccc21	3	-1	1	108	-4	i	·
CC(=O)NN=C(C)c1ccc(Br)cc1Br	3	·	·	·	·	·	·
COc1ccc(OC)c(S(=O)(=O)NN=Cc2ccc3c(c2)OCO3)c1	2	·	·	·	·	·	·
C=COC(=O)c1sc2nc(C)cc(C)c2c1N	-137	0	24*	100	1	i	13
COc1cc(OC)c(OC)cc1C=NNc1ncnc2c1[nH]c1ccc(C)cc12	-13	·	·	·	·	·	·
O=c1c2cc(Br)ccc2nc(-c2ccc([N+](=O)[O-])cc2)n1O	5	-4	-2	87	-5	·	·
COc1ccccc1Oc1ccc2c(c1)C(=O)N(c1ccccc1)C2=O	-1	1	67*	103	-2	i	48*	RORg counter=>40
CCCOc1ccc(/C(CC)=N/NC(=O)C2(C)CC2(Br)Br)cc1 (stereo not given)	·	-1	34*	108	0	i	47*	RORg counter=>40
CN(C)/C=N/c1ncc(C(=O)c2ccc(-c3ccccc3)cc2)s1	·	2	17*	95	-4	i	10
Clc1ccccc1Sc1cnc2ccccc2n1	5	5	11	99	0	i	·
Cc1ccc(-c2noc(-c3cc4ccccc4oc3=O)n2)cc1	-11	0	33*	101	3	i	18*
Cc1c(C(=O)Nc2cccc(S(=O)(=O)N3CCOCC3)c2)oc2ccc(Br)cc12	2	1	16*	109	-2	·	-2
Cc1nc(N2CCN(c3ccccn3)CC2)c2c(C)c(C(=O)Nc3c(F)cc(F)cc3Br)sc2n1	-21	3	46*	101	-6	i	-3
Cn1c(/C(C#N)=C(\O)c2cc(Cl)sc2Cl)nc2ccccc21	-8	2	-7	93	-1	i	·
O=C(Nc1nc2ccc(Cl)cc2s1)c1cccc(N2C(=O)CCC2=O)c1	-16	1	43*	85	-5	·	7
CC(C)(C)NC(=S)NN=Cc1cccnc1	3	·	·	·	·	·	·
Cc1ccc(-n2nnnc2SCC(=O)c2c(N)n(C3CC3)c(=O)[nH]c2=O)cc1C	-1	2	21*	113	-2	·	14*
CN(C)c1ccc(C=Cc2nccc3ccccc23)cc1	·	-3	303*	·	·	·	346*	RORg counter=>40
O=C(C(=NO)n1cncn1)c1ccccc1Cl	4	·	·	·	·	·	·
COc1ccccc1C(=O)ON=C(c1ccccc1)c1ccncc1	5	·	·	·	·	·	·
Oc1ccc(C=NNC(=S)NCCN2CCOCC2)c(O)c1	-4	·	·	·	·	·	·
COc1ccc(CCNC(=O)c2c([S-])n(-c3ccc(C)cc3)c3cccc[n+]23)cc1	-1	0	0	97	-2	i	·
O=c1[nH]c(/C=C\c2ccc(O)cc2)nc(O)c1[N+](=O)[O-]	18	-2	-3	116	-3	i	·
